Experimental data published in PubChem BioAssay AID624466 (The Scripps Research Institute Molecular Screening Center, 2012).
Out of some 360,000 compounds screened, about 5,400 (1.5%) were called active. Many of the other results were omitted from the sample, so actives are more common in it than they were. Values without a mark were called inactive.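 How the source made its calls: active means inhibition above a per-plate cutoff, the mean inhibition of test compounds on that plate plus 3 SD (cut at about 49% in these data); inactive means the rest.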

Target: Trace amine-associated receptor 1 (Homo sapiens) (UniProt Q96RJ0)
Sequence (Q96RJ0 whole entry, looked up): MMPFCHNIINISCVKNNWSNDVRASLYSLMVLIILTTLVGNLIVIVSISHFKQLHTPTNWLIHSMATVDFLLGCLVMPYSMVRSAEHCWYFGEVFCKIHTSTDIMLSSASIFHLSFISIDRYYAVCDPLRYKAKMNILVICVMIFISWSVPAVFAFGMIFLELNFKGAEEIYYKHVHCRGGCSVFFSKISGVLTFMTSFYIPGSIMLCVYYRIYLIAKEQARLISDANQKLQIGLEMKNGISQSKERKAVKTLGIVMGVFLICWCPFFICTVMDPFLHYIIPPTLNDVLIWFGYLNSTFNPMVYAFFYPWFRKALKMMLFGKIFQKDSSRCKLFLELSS
Assay: blockers of beta-PEA-driven TAAR1 calcium signal – Fluo-8 calcium fluorescence, CHO RD-HGA16 cells, primary screen (AID 624466);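 further: 0% = DMSO plus EC80 beta-PEA response and 100% = DMSO alone without agonist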
Conditions: CHO RD-HGA16 TAAR1, Fluo-8 calcium fluorescence, antagonist; at 3 µM; hits give high values
Method in brief: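 Material: CHO RD-HGA16 cells bearing hTAAR1; compound dosing: one-point dosing, 3 µM nominal final; schedule: dye loading 75 min at 37 °C, then 30 min room temperature; measured by: calcium fluorescence with Fluo-8; control set: vehicle and agonist controls; replication: n of 1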

Row | SMILES | inhibition
1 | CN(C)C1CN(Cc2cn(Cc3ccccc3)nn2)S(=O)(=O)C1 (centres undefined) | -30.8%
2 | COc1ccc(CCNC(=O)c2nnc(CS(=O)(=O)c3ccccc3)o2)cc1OC | -2.06%
3 | Cc1ccc(-c2ccc(/C=N/NC(=O)CN3CCOCC3)o2)cc1[N+](=O)[O-] | 3.41%
4 | O=C1NC[C@H](CCCCN2C[C@H](Cc3ccc(O)cc3)N(CC3CCCCC3)C(=O)C2=O)N(CCc2ccccc2)C1=O | 7.35%
5 | Cc1cccc(C(=O)Nc2ccc(Oc3cnccn3)cc2)c1 | -6.75%
6 | CCCc1c(-c2ccccc2F)ncn1Cc1ccccc1OC | -7.18%
7 | O=C(NC1CCC(O)CC1)c1ccccc1OCc1ccc(F)cc1 (centres undefined) | -21.4%
8 | COc1cc2ccccc2cc1C(=O)Nc1ccc(NC(=O)c2cccs2)cc1 | 58.9% (active)
9 | C[C@H](O)[C@@H]1C(=O)N2CCc3c([nH]c4c(-c5ccc6c(c5)OCO6)cccc34)[C@@H]2C[C@@H]1N(C)C(=O)c1ccco1 | 60.8% (active)
10 | Cc1ccc(N(C(=O)CC2NC(=O)NC2=O)C2(C(=O)NC3CCCC3)CCCCC2)cc1 (centres undefined) | -7.81%
11 | COc1ccc(CCNC(=O)c2ccccc2-c2ccccc2C(=O)O)cc1OC | -6.06%
12 | CCc1ccc(NC(=O)Nc2ccncc2)cc1 | 6.77%
13 | CC1Cc2[nH][nH]c(=O)c2C(C2CC2)O1 (centres undefined) | -0.95%
14 | COc1ccccc1N1CCN(C(=O)c2cn(-c3ccccc3)nc2-c2cccnc2)CC1 | 22.2%
15 | O=C(COc1ccc(Cl)cc1)NCCSc1ccccc1 | 0.81%
16 | CCOc1ccc(S(=O)(=O)NCCC(=O)NNC(=O)c2ccc(F)cc2)cc1 | -12%
17 | CCOC(=O)Cn1c2c(n(-c3ccc(F)cc3)c1=O)C=C(c1ccccc1)[C@@H](C)C(C(=O)N(C)C1CCCCC1)=C2 | -25%
18 | CCOc1cc(/C=N/NC(=O)c2c(C)nc3ccc(Cl)cn23)ccc1O | -3.33%
19 | CSc1ccccc1C(=O)NCc1ccccc1 | 3.42%
20 | CN1CCN(C(=O)C2=C[C@H](c3ccc4c(c3)OCO4)C[C@H](OCc3ccc(CO)cc3)O2)CC1 | 18.1%
21 | COc1ccc(CNC(=O)COc2cccnc2[N+](=O)[O-])cc1 | -4.68%
22 | CCCCn1nnnc1C1(C)CCC(=O)N1Cc1ccc(OC)c(OC)c1 (centres undefined) | -1.16%
23 | COc1ccc(N2CCN(C(=O)c3ccc(N4CCCCS4(=O)=O)cc3)CC2)cc1 | -21.9%
24 | CCOC(=O)C1=CN(Cc2ccc(Br)cc2)S(=O)(=O)NC1C (centres undefined) | 49.1% (active)
25 | C[C@@H]1CN([C@H](C)CO)C(=O)CCCn2cc(nn2)CO[C@H]1CN(C)C(=O)Nc1ccc(N2CCCCC2)cc1 | -12.4%
26 | CN(C(=O)CN1C(=O)NC(C)(CCc2ccccc2)C1=O)c1ccccc1 (centres undefined) | 9.09%
27 | CCOC(=O)C1C(c2ccc(OC)c(OC)c2)c2c([nH][nH]c2=O)CC1(C)O (centres undefined) | 56.8% (active)

Row | SMILES | inhibition
28 | O=C(CCl)Nc1ccc(Sc2ccc(NC(=O)CCl)cc2)cc1 | 21.9%
29 | Cc1ccc(-c2cc(C(=O)NN)n[nH]2)o1 | 2.39%
30 | NC(N)=N/N=C/c1ccc(OCc2ccc(Cl)cc2Cl)cc1 | 73.3% (active)
31 | FC(F)(F)c1cccc(-c2nc3ccccc3n2C(c2ccccc2)c2nc3ccccc3[nH]2)c1 (centres undefined) | 18.4%
32 | Clc1ccc(Nc2ncnc3c2nnn3Cc2ccccc2)cc1 | 59.2% (active)
33 | Cc1ccc(CNC(=O)c2cccnc2Cl)cc1 | 0.77%
34 | CC(=O)Nc1ccc(NC(=O)CS(=O)(=O)c2cn(CC(=O)N3CCCCC3)c3ccccc23)cc1 | -35.2%
35 | CCN(CC)Cc1c(C(=O)N/N=C/c2cccc(OCc3ccc(F)cc3)c2)nnn1-c1nonc1N | -24.4%
36 | Cn1c(=O)n(C)c(=O)n(CC(=O)N2CCCCC2)c1=O | -10.7%
37 | COC(=O)[C@]12C[C@H](CC(=O)NCc3ccc(OC)c(OC)c3)C(=O)N(Cc3ccccc3)C1=C[C@H](C(C)C)O[C@@H]2C1CC1 | -4.52%
38 | COc1ccc(CC(N)c2csc(NC(=O)NC(c3ccccc3)c3ccccc3)n2)cc1 (centres undefined) | 12.4%
39 | O=C(NNS(=O)(=O)c1ccc(F)cc1)C1CCCCC1 | -20.9%
40 | CN(C)CCCn1c(SCCN2C(=O)c3ccccc3C2=O)nc2ccccc2c1=O | -1.92%
41 | COc1ccc(Nc2ncc(C(=O)N3CCN(c4ccccc4OC)CC3)c3ccccc23)cc1 | 49.5% (active)
42 | CC(C)(O)C1=C[N+](=O)CC=C1 | 2.41%
43 | COc1ccccc1-c1ccc([C@@H]2C[C@H]3[C@H](CON3C)CN2S(=O)(=O)c2cc(Cl)cc(Cl)c2)cc1 | -24.5%
44 | O=C(Cc1ccccc1)Nc1cccc(C(=O)N/N=C/c2ccco2)c1 | 7.95%
45 | O=C(COC(=O)c1ccccc1SCC(=O)N1CCCC1)Nc1ccccc1OC(F)F | 56.5% (active)
46 | CCCc1nc2ccccc2n1C(C)C(=O)NC(C)(C)C (centres undefined) | -0.35%
47 | COC(=O)c1ccc2c(c1)S(=O)(=O)NC2C (centres undefined) | 4.99%
48 | Cc1cccc(C)c1NC(=O)C(c1cccc(F)c1)N1CCN(C)CC1 (centres undefined) | -12.4%
49 | COc1ccc(CCNc2nc(C)cc(C)n2)cc1OC | -1.79%
50 | CCO[C@H]1OC(C(=O)NCc2ccccc2)=C[C@@H](c2coc3ccccc3c2=O)[C@@H]1CCCO | 1.58%
51 | CS(=O)(=O)N1CCc2cc(C(=O)Nc3ccccc3Br)ccc21 | 23.9%
52 | O=C(COC(=O)Cc1c[nH]c2ccccc12)NCCc1ccccc1 | -12.2%
53 | COc1ccc(C2=NS(=O)(=O)N(C)C(C(=O)N(C)Cc3ccccc3)=C2)cc1 | 11.5%
54 | COc1ccc2[nH]c(=O)c(CN(Cc3cccnc3)S(=O)(=O)c3ccccc3F)cc2c1 | 69.4% (active)

Row | SMILES | inhibition
55 | CCOC(=O)C1CCCN(C(=O)c2cccc(S(=O)(=O)N3CCOCC3)c2)C1 (centres undefined) | -16.4%
56 | O=C(COC(=O)Cn1cnc2ccccc2c1=O)NCC12CC3CC(CC(C3)C1)C2 | -9.23%
57 | COC(=O)c1ccc(Oc2nc(Nc3ccc(F)cc3)nc(N3CCCC3)n2)cc1 | -16.1%
58 | COc1cccc(-c2cnc3c(NC(C)=O)cc(-c4cc(F)ccc4OC)cn23)c1 | 56.7% (active)
59 | CC(=O)N1Cc2cc(C(=O)NCc3cccc(F)c3)nc(-c3cccc(C4=CCCCC4)c3)c2[C@H]1CCO | 18.2%
60 | CCOC(=O)N1CCN(C(=O)C[C@@H]2C[C@@]3(C(=O)OC)CCCCC=C3N(CCC3=CCCCC3)C2=O)CC1 | 16.7%
61 | O=C(NN=Cc1ccccc1O)NN=Cc1ccccc1O | 53.9% (active)
62 | Cc1cc(Cl)c(S(=O)(=O)NCc2cccnc2)cc1OCC(N)=O | -0.54%
63 | C=CCn1c(SCC(=O)CC(=O)OCC)nc2cc(C(=O)N3CCC(C(N)=O)CC3)ccc2c1=O | -12.6%
64 | O=C(OCC(=O)N(CCc1ccccc1)Cc1ccccc1)c1ccccc1[N+](=O)[O-] | 71.1% (active)
65 | Cc1cc(OCc2ccc(C(=O)Nc3ccc(C(=O)O)cc3)o2)ccc1Cl | 50.2% (active)
66 | Cc1ccc(C2NC(C(=O)O)CS2)cc1 (centres undefined) | -13.1%
67 | CCn1ccnc1CN(C)C(=O)c1ccc2nc(Cc3ccc(OC)cc3)oc2c1 | 9.63%
68 | O=C1Nc2c(Br)cc(Br)cc2C1(O)N1CCOCC1 (centres undefined) | 1.94%
69 | Cc1cc(N2CCN(C(=O)OC(C)(C)C)C[C@H]2C)ccc1N1CCN(Cc2ccccc2)[C@H](C)C1 | 8.39%
70 | O=C(N[C@H](C(=O)N1CCC[C@H]1C(=O)NCCc1ccccc1Cl)c1ccccc1)c1ccccc1 | 56.7% (active)
71 | Cc1cccc(C(=O)Nc2ccc3c(c2)C(=O)N(CC(C)C)C3=O)c1 | 16.9%
72 | O=C(CN(c1ccc2c(c1)OCCO2)S(=O)(=O)c1ccccc1)Nc1ccc2c(c1)OCO2 | 54% (active)
73 | CC(=O)N1CCc2cc(S(=O)(=O)NC3CCCCC3)ccc21 | 6.97%
74 | CCOc1ccc(NC(=O)N2CC=C(n3c(=O)[nH]c4ccccc43)CC2)cc1 | 62% (active)
75 | C[C@H](NC(=O)c1nc[nH]c1C(=O)N[C@@H](C)C(=O)OC(C)(C)C)C(=O)OC(C)(C)C | 0.46%
76 | COc1ccc(C(=O)Oc2ccc(-c3nnco3)cc2)cc1S(=O)(=O)N1CCOCC1 | 60.2% (active)
77 | CCCCCCCCNS(=O)(=O)CCNC1CCCCC1 | -6.98%
78 | O=C(CSc1nc2[nH]c(=O)[nH]c(=O)c2s1)Nc1cccc(F)c1 | -17.1%
79 | COc1ccc(Cl)cc1N(CC(=O)N/N=C/c1ccc(OCC(N)=O)cc1)S(C)(=O)=O | 6.35%
